This sample holds only a part of the variants without activity.
B1: tRNA (parent)
chain: GUUCCGUUGGCGUAAUGGUAACGCGUCUCCCUCCUAAGGAGAAGACUGCGGGUUCGAGUCCCGUACGGAACG

Variants of: B1
Assay: yeast fitness relative to wild type (ratio to wild type); higher = fitter; tRNA-Arg(CCU), competitive growth, 37 C, YPD
How it was run: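 Changes in genotype frequencies gave Darwinian fitness relative to wild type. Frequencies were read by 100-nucleotide paired-end sequencing of gene amplicons before and after pooled Saccharomyces cerevisiae strains, carrying tRNA-Arg(CCU) gene variants at the native locus, were competed in YPD at 37°C for 24 hours in six replicates. A genotype was kept only with ≥ 100 starting reads, and estimates < 0.5 were set to 0.5.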

| Variant | yeast fitness |
| --- | --- |
| U13G G39C C49G A65G | ≤ 0.5 |
| A14C A43C A57G C66U | ≤ 0.5 |
| U13G A36C C46U | ≤ 0.5 |
| U13G U28A C30A C61G | ≤ 0.5 |
| A14C G18A G48A C60G | 0.558 |
| U13G A20U A69U | 0.708 |
| U13G U35C A70U | 0.508 |
| U13C U26C C31U | 0.784 |
| A14C A69G | 0.692 |
| U13G U26G C33G U47A | 0.602 |
| U13G C27U G44A A57U | ≤ 0.5 |
| A14C A43U G63C | ≤ 0.5 |
| A14C C27G C46G | 0.619 |
| A14C A15U G17A C27U U32C U35G | ≤ 0.5 |
| A14C A15C G25C A57C C62G A69G | ≤ 0.5 |
| U13C G48A | 0.853 |
| A14C C24A G67A | ≤ 0.5 |
| A14C A36G G41A G48C U59C | 0.7 |
| A14C G18A C22G A57U C61G | ≤ 0.5 |
| U13G C31G A43U C46G A70U | ≤ 0.5 |
| A14C C30A C66U A70G | 0.622 |
| U13C G58C A69U | 0.7 |
| U13G U28A C30A | ≤ 0.5 |
| A14C A20C C34A A42U | ≤ 0.5 |

| Variant | yeast fitness |
| --- | --- |
| U13G C27U C31U C34G A40G G63C | ≤ 0.5 |
| A14C A42G A57U | ≤ 0.5 |
| A14C C60G A70U | ≤ 0.5 |
| A14C C62G C66U | ≤ 0.5 |
| A14C A36U C60U A69U | ≤ 0.5 |
| U13C C34U G48C C61U G67A | ≤ 0.5 |
| U13C U16G A43U | 1.02 |
| A14C C27U C31U C33A G67C | 0.541 |
| A14C C27G C46G C55G | ≤ 0.5 |
| A14C C22U C66U | ≤ 0.5 |
| U13G U54A G68C | ≤ 0.5 |
| A14C C29G | ≤ 0.5 |
| A14C A57G A69U | ≤ 0.5 |
| U13C C27G A40U C66U | 0.538 |
| A14C C24U U35C C55U | ≤ 0.5 |
| U13C U19A A42C G50C | 0.619 |
| U13C G23C U47C | ≤ 0.5 |
| A14C C46U G67C | 0.589 |
| A14C A43G A69C | ≤ 0.5 |
| U13G G17U U28A G41C U64G | ≤ 0.5 |
| U13G U28A C49A C55U C60U C61U | ≤ 0.5 |
| A14C C34U G39C C55U G56C | ≤ 0.5 |
| A14C A42C C49A A70U | 0.588 |
| A14C C30A C31G | ≤ 0.5 |

| Variant | yeast fitness |
| --- | --- |
| A14C A40U | 0.587 |
| A14C A40G | 0.596 |
| U13C C33A G41A A45C U59C A65U | ≤ 0.5 |
| U13G C24U G56A | 0.612 |
| A14C C34G C49A C61U | ≤ 0.5 |
| A14C A42G U47C | ≤ 0.5 |
| A14C C24U U26A G52C | ≤ 0.5 |
| U13G U26A | 0.987 |
| U13C G52A C55G A69U | ≤ 0.5 |
| A14C C34U G39C | 0.625 |
| U13G G39C | 0.735 |
| U13C C29A | 0.618 |
| U13C G18A A43U | 0.627 |
| A14C C55U | 0.645 |
| A14C C55G | 0.827 |
| A14C C22G G25C G44A | ≤ 0.5 |
| U13C G50U | 0.81 |
| A14C A21G | 0.713 |
| A14C A21C | 0.609 |
| U13C C27U G52A U53A C66U | ≤ 0.5 |
| A14C C30G A37G A45G U59C G67C | ≤ 0.5 |
| A14C A20G C22U C49G G56C | ≤ 0.5 |
| A14C C29U C31U A36G A45U A70G | ≤ 0.5 |
| A14C G17A G23A C29G A42C G56A C62U | ≤ 0.5 |

| Variant | yeast fitness |
| --- | --- |
| U13G C22G C27A C61U | ≤ 0.5 |
| U13C C31U A69U | 0.835 |
| A14C C24G A42G | ≤ 0.5 |
| A14C C34U A37G | 0.507 |
| U13C C27U C31A U35C C55G C66U A70C | ≤ 0.5 |
| A14C C49U | 0.715 |
| A14C A42U C60G A70G | ≤ 0.5 |
| U13C C31G A40C A42G G51A | 0.578 |
| U13G A57C | 0.599 |
| U13G C22U C31A | 0.552 |
| U13C C46U | 0.886 |
| A14C A20G A36G C55U G68C | ≤ 0.5 |
| U13C C31U U47G | 0.562 |
| U13G A43G U53A | 0.57 |
| U13C C31U A70C | 0.756 |
| U13C G18A C46G U47A C49U C55G A57C | ≤ 0.5 |
| A14C A36U A37G G52A A65U A70C | ≤ 0.5 |
| A14C C24U | 0.666 |
| A14C C24A | ≤ 0.5 |
| U13C G48C A65G | 0.655 |
| U13C G51A A65C | ≤ 0.5 |
| U13C C29A C33A U35C G51A | ≤ 0.5 |
| A14C C22G | 0.701 |
| A14C C22U | 0.61 |

| Variant | yeast fitness |
| --- | --- |
| A14C C24A C27G C46G A65G | ≤ 0.5 |
| A14C A42U C55G U59A | 0.612 |
| U13G A36U A40C | ≤ 0.5 |
| A14C A37G A45C | ≤ 0.5 |
| U13G A40G C61U G63C | ≤ 0.5 |
| A14C G18A A42G C46A | ≤ 0.5 |
| U13C G18C G50C A57U C62U | 0.578 |
| A14C A21C C24U A36U A43U G58C | ≤ 0.5 |
| U13G A40U C62A | 0.52 |
| U13G G48A | 0.986 |
| A14C C31G A43C G51A | ≤ 0.5 |
| A14C C24U C29U A40U G68U | ≤ 0.5 |
| U13G U35G A40G C61A | ≤ 0.5 |
| A14C C30G | 0.508 |
| A14C C30U | 0.622 |
| A14C C30A | 0.576 |
| U13C C34G A40U A45C A57C C61U | ≤ 0.5 |
| U13C U47C C62U | 0.715 |
| A14C C34G A43U G48A | ≤ 0.5 |
| U13G U32A C46U | 0.577 |
| A14C C34A | 0.565 |
| U13C U59C C66U G67U | 0.576 |
| U13C C27G A36G U54G | ≤ 0.5 |
| A14C C60G C66U G68A | ≤ 0.5 |

| Variant | yeast fitness |
| --- | --- |
| A14C C30A C31U A36U | ≤ 0.5 |
| U13C G25A C31U G38C | 0.659 |
| U13G C22U | 0.972 |
| U13G C22G | 0.809 |
| U13C C29A G51C G63A | ≤ 0.5 |
| A14C C22A A37U | 0.646 |
| A14C A20G C27U U64A G67A | 0.566 |
| A14C A21C C27U | ≤ 0.5 |
| A14C G17C G18A G23C A57C | ≤ 0.5 |
| A14C A37C U54C | ≤ 0.5 |
| A14C G18C | 0.542 |
| U13G C22U G25A C31A | 0.601 |
| U13G C27A C30A A57C | ≤ 0.5 |
| U13G C46U A65G | 0.773 |
| U13G A43G | 0.902 |
| A14C C24A U32G G41C | 0.501 |
| U13G A42C U54A G67C A69U | ≤ 0.5 |
| U13G A37C U47A A70G | ≤ 0.5 |
| A14C C49U U64A | 0.556 |
| U13C U16G | 0.865 |
| U13C C31G | 0.933 |
| A14C G17C C31U A37C | 0.577 |
| U13G C24G G51A | ≤ 0.5 |
| A14C C24G G39A A43G | ≤ 0.5 |

| Variant | yeast fitness |
| --- | --- |
| U13G G68A | 0.798 |
| U13C U47G | 0.625 |
| A14C A37G A57G | 0.625 |
| U13G U35G A40G | 0.676 |
| A14C A45U G48A C66G | ≤ 0.5 |
| A14C C46U | 0.915 |
| A14C C46A | 0.641 |
| A14C C24U C31U A40U G44A | ≤ 0.5 |
| U13C G38A C49U | ≤ 0.5 |
| A14C C62G | 0.599 |
| A14C A15U C62G | ≤ 0.5 |
| A14C C31U A36U C55G | ≤ 0.5 |
| U13C C27G U35G C49G A57C | ≤ 0.5 |
| U13G U54C G56A | 0.563 |
| U13G A14U G17A | ≤ 0.5 |
| U13C G18C G52C G56A | ≤ 0.5 |
| A14C A20U C66U | ≤ 0.5 |
| U13C C29G C62U A69C | 0.537 |
| U13G C34U A37U | ≤ 0.5 |
| A14C G18A C22G C49A U59C A69G | ≤ 0.5 |
| U13C U54A C60U | ≤ 0.5 |
| U13G A15C C30G C34A U35A U53C A57U C60G | 0.564 |
| U13G A20G U53G C66U | ≤ 0.5 |

Reference: the RNAGym collection of RNA variant scans (doi:10.1126/science.aae0568)
